Test results published in ChEMBL document CHEMBL1133679, “Synthesis and cytotoxicity of 4-amino-5-oxopyrido[2,3-d]pyrimidine nucleosides” (J Med Chem, 2000).
pEC50: −log10 of the molar value.

Legend:
Type in all cases: functional, cell-based
B16 = test: Cytotoxicity that caused a 50% reduction in absorbance at 490 nm in B16 mouse melanoma cells using MTS assay.
How it was run: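 Compounds taken from 100 mM DMSO stocks and diluted in culture medium. Cells seeded at 4×10^3 per well and exposed to 0.78–100 μM. A 1% DMSO control was run in parallel. MTS reagent added after 72 h and formazan read at 490 nm. EC50 is the concentration giving 50% absorbance reduction versus untreated cells.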

[1] = Cytotoxicity that caused a 50% reduction in absorbance at 490 nm in human prostate cancer HTB-81 cells using MTS assay.
How it was run: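 DU-145 (HTB-81) prostate cancer cells were grown in MEM with 10% fetal bovine serum and 2 mM L-glutamine. They were plated at 4×10^3 per well and treated at 0.78–100 μM from 100 mM DMSO stocks diluted in medium, with a 1% DMSO control. MTS read at 490 nm after 72 h. EC50 is the 50% absorbance drop versus untreated cells.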

[2] = Cytotoxicity that caused a 50% reduction in absorbance at 490 nm in normal human fibroblast (NHF) cells using MTS assay.
How it was run: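 Normal human dermal fibroblasts were cultivated in FGM medium and seeded at 4×10^3 cells per well. Exposure was 0.78–100 μM, diluted in medium from 100 mM DMSO stocks, with a 1% DMSO control. Formazan absorbance at 490 nm was measured by MTS after 72 h. EC50 is the concentration halving absorbance relative to untreated cells.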

SMILES | pEC50 (B16; Mus musculus, B16) | pEC50 ([1]; Homo sapiens, HTB-81) | pEC50 ([2]; Homo sapiens) | pEC50 (B16; b16) | pEC50 ([1]; htb-81) | pEC50 [2]
Nc1ncnc2nccc(O)c12 | < 4.00 | < 4.00 | < 4.00 |  |  | 
Nc1ncnc2c1c(=O)ccn2C1CCC(CO)O1 (stereo unspecified) | 4.33 | 4.36 | 4.22 |  |  | 
C=C1[C@@H](O)[C@H](n2ccc(=O)c3c(N)ncnc32)O[C@@H]1CO | 4.22 | 4.51 | 4.39 |  |  | 
Nc1ncnc2c1c(=O)ccn2[C@@H]1O[C@H](CO)C[C@H]1O | 4.72 | 5.59 | 5.02 |  |  | 
C[C@@H](O)[C@H]1O[C@@H](n2ccc(=O)c3c(N)ncnc32)[C@H](O)[C@@H]1O.C[C@H](O)[C@H]1O[C@@H](n2ccc(=O)c3c(N)ncnc32)[C@H](O)[C@@H]1O | 4.74 | 5.00 | 4.78 |  |  | 
Nc1ncnc2c1c(=O)ccn2[C@H]1C[C@H](O)[C@@H](CO)O1 | 4.95 | 5.41 | 5.30 |  |  | 
C=C1[C@H](n2ccc(=O)c3c(N)ncnc32)O[C@H](CO)[C@H]1O | < 4.00 | < 4.00 | < 4.00 |  |  | 
Nc1ncnc2c1c(=O)ccn2[C@H]1C[C@@H](O)[C@@H](CO)O1 | 4.16 | 4.58 | 4.41 |  |  | 
Nc1ncnc2c1c(=O)ccn2[C@@H]1OC(CO)(CO)[C@@H](O)[C@H]1O | < 4.00 | < 4.00 | < 4.00 |  |  | 
N=c1ncn(C2OC(CO)[C@@H](O)[C@@H]2O)c2nccc(O)c12 (stereo partly specified) | < 4.00 | < 4.00 | < 4.00 |  |  | 
C=C[C@]1(CO)OC(n2ccc(=O)c3c(N)ncnc32)[C@H](O)[C@@H]1O (stereo partly specified) | 4.00 | 4.47 | 4.11 |  |  | 
Nc1ncnc2c1c(=O)ccn2C1O[C@H](CO)[C@@H](O)[C@@H]1O (stereo partly specified) | 4.48 | 4.66 | 4.63 |  |  | 
C#C[C@]1(O)C(n2ccc(=O)c3c(N)ncnc32)O[C@H](CO)[C@H]1O (stereo partly specified) | 4.09 | 4.53 | 4.19 |  |  | 
C[C@]1(CO)OC(n2ccc(=O)c3c(N)ncnc32)[C@H](O)[C@@H]1O (stereo partly specified) | 4.26 | 4.71 | 4.52 |  |  | 
C[C@]1(O)C(n2ccc(=O)c3c(N)ncnc32)O[C@H](CO)[C@H]1O (stereo partly specified) | 4.07 | 4.33 | < 4.00 |  |  | 
CC[C@]1(CO)OC(n2ccc(=O)c3c(N)ncnc32)[C@H](O)[C@@H]1O (stereo partly specified) | 4.02 | 4.44 | 4.19 |  |  | 
C#C[C@]1(O)[C@@H](CO)OC(n2ccc(=O)c3c(N)ncnc32)[C@@H]1O (stereo partly specified) | < 4.00 | < 4.00 | < 4.00 |  |  | 
N=c1ncn(C2O[C@H](CO)[C@@H](O)[C@H]2O)c2nccc(O)c12 (stereo partly specified) |  | 5.14 | 5.14 |  |  | 
C=CC[C@@H](O)[C@H]1OC(n2ccc(=O)c3c(N)ncnc32)[C@H](O)[C@@H]1O (stereo partly specified) | 4.18 | 4.45 | 4.14 |  |  | 
C#C[C@@]1(O)[C@@H](CO)OC(n2ccc(=O)c3c(N)ncnc32)[C@@H]1O (stereo partly specified) | 5.61 | 6.17 | 5.19 |  |  | 
C[C@@]1(O)[C@@H](CO)OC(n2ccc(=O)c3c(N)ncnc32)[C@@H]1O (stereo partly specified) | 4.50 | 5.35 | 4.98 |  |  | 
Nc1ncnc2c1c(=O)ccn2C1O[C@H](CO)[C@H](O)[C@H]1O (stereo partly specified) | 5.23 | 6.14 | 4.68 |  |  | 
CCC[C@@H](O)[C@H]1OC(n2ccc(=O)c3c(N)ncnc32)[C@H](O)[C@@H]1O (stereo partly specified) | 4.29 | 4.69 | 4.39 |  |  | 
C#C[C@@H](O)[C@H]1O[C@@H](n2ccc(=O)c3c(N)ncnc32)[C@H](O)[C@@H]1O.C#C[C@H](O)[C@H]1O[C@@H](n2ccc(=O)c3c(N)ncnc32)[C@H](O)[C@@H]1O (mixture of isomers) | 4.76 | 5.21 | 4.82 |  |  | 
CC[C@@H](O)[C@H]1O[C@@H](n2ccc(=O)c3c(N)ncnc32)[C@H](O)[C@@H]1O.CC[C@H](O)[C@H]1O[C@@H](n2ccc(=O)c3c(N)ncnc32)[C@H](O)[C@@H]1O (mixture of isomers) | 4.79 | 4.76 | 4.72 |  |  | 
Nc1ncnc2c1c(=O)ccn2[C@@H]1O[C@H](CO)[C@@H](O)[C@H]1O (stereo in doubt; 1b) |  |  |  | 7.22 | 7.22 | 7.10
Nc1ncnc2c1c(=O)ccn2[C@@H]1O[C@H](CO)[C@@H](O)[C@H]1O (stereo in doubt; 1b-L) |  |  |  | < 4.00 | < 4.00 | < 4.00
COc1cccc2c1C(=O)c1c(O)c3c(c(O)c1C2=O)C[C@@](O)(C(C)=O)C[C@@H]3O[C@H]1C[C@H](N)[C@H](O)[C@H](C)O1 [DAUNORUBICIN] | 6.80 | 7.24 | 6.66 |  |  | 
N#Cc1cn([C@@H]2O[C@H](CO)[C@@H](O)[C@H]2O)c2ncnc(N)c12 [TOYOCAMYCIN] | 8.30 | 7.92 | 8.40 |  |  | 
